Test results taken from the RNAGym collection of RNA variant scans (doi:10.1038/nmeth.2970).

B1: NELF-E aptamer (parent)
chain: CCCAACGACUGCCGAGCGAGAUUACGCUUGAGCGCCCCACUGAGGAUGCCCACGGGCGAUUGGGGCACGG

Variants of: B1
Assay: HiTS-RAP
Conditions: with NELF-E (Drosophila)
Outline: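 Aptamer DNA templates carrying a T7 promoter and ter site were sequenced on an Illumina GAIIx flowcell, then transcribed in situ by T7 RNA polymerase and halted by GST-Tus (30 minutes, 37°C). Clusters were imaged after 30-minute room-temperature equilibration with NELF-E-mOrange at 0.064 to 1000 nM in HEPES binding buffer, and only the first binding curve was used. Intensities were normalised to sequencing intensity and averaged per sequence. Kd came from weighted Hill fits, keeping fits with variance below 1,000,000.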

Point of comparison: C6G A39U, Kd 28.8 nM. Against it:
- A5G G45A — within 1.5-fold, 21.9 nM
- C6U G26A — 7.1-fold lower, 4.04 nM
- C6G C27U — 5.5-fold lower, 5.23 nM
- C6A U29G — 4.2-fold lower, 6.91 nM
- A5U A15U — 4.4-fold lower, 6.62 nM
- A5U A15G — 5.2-fold lower, 5.49 nM
- A5U U29C — 3.5-fold lower, 8.32 nM
- A5U U29A — 5.1-fold lower, 5.62 nM
- A5U U29G — 4.9-fold lower, 5.91 nM
- A5G U10C — 6-fold lower, 4.79 nM
- A5G U10G — 5.3-fold lower, 5.47 nM
- A5G U10A — 6.2-fold lower, 4.67 nM
- C6G A67U — 4.5-fold lower, 6.45 nM
- C6G A67G — 4.7-fold lower, 6.07 nM
- G7A C9G — 5.2-fold lower, 5.55 nM
- C6G G32A — 6.3-fold lower, 4.6 nM
- A5U C9G — 4.5-fold lower, 6.45 nM
- A5U C9U — 4.5-fold lower, 6.47 nM
- C6G G18U — 4.5-fold lower, 6.37 nM
- C6G G18A — 6.4-fold lower, 4.48 nM
- C6G C66U — 5.3-fold lower, 5.41 nM
- C6G C66A — 5.4-fold lower, 5.34 nM
- C6A — 4.7-fold lower, 6.13 nM
- C6U — 5.4-fold lower, 5.29 nM
- C6G — 6.1-fold lower, 4.75 nM
- C6G C36U — 3.9-fold lower, 7.42 nM
- C6G U60C — 2.8-fold lower, 10.3 nM
- C6G U60G — 5.1-fold lower, 5.7 nM
- C6G U60A — 2.6-fold lower, 10.9 nM
- G7A — 5.1-fold lower, 5.61 nM
- A5G G65U — 4.3-fold lower, 6.76 nM
- C6A G7U — 4.4-fold lower, 6.56 nM
- A5U G63A — 3-fold lower, 9.5 nM
- A5U G63U — 1.8-fold lower, 15.8 nM
- A5G G42A — within 1.5-fold, 27.1 nM
- A5U U10G — 5.2-fold lower, 5.49 nM
- A5U U10A — 3.7-fold lower, 7.7 nM
- A5U U10C — 5.8-fold lower, 4.96 nM
- G7A G16U — 5.2-fold lower, 5.55 nM
- A5U A59G — 2.8-fold higher, 81.5 nM
- A5U U41G — 4.8-fold lower, 6.01 nM
- A5U U41A — 2.8-fold higher, 80.9 nM
- C6A A24G — 3.9-fold lower, 7.36 nM
- C6U U41A — 2.9-fold higher, 82.3 nM
- C6U U41G — 5.6-fold lower, 5.16 nM
- C6U U41C — 2.8-fold higher, 81.8 nM
- A5G U29G — 4.7-fold lower, 6.19 nM
- A5G U29C — 4.3-fold lower, 6.65 nM
- A5G U29A — 4.8-fold lower, 6.04 nM
- C6U U23G — 4.7-fold lower, 6.14 nM
- C6G G54U — 3-fold lower, 9.57 nM
- C6G G54A — 2.3-fold lower, 12.5 nM
- C6G G26U — 5.2-fold lower, 5.54 nM
- C6G G26A — 6.6-fold lower, 4.39 nM
- C6G A31U — 5.2-fold lower, 5.5 nM
- C6G A31G — 4.2-fold lower, 6.87 nM
- A5U G16A — 3.6-fold lower, 8.1 nM
- A5U G16U — 4.2-fold lower, 6.86 nM
- A5G U41A — within 1.5-fold, 25 nM
- A5G U41G — 4.6-fold lower, 6.23 nM
- A5G U41C — 2.9-fold higher, 84.9 nM
- A5G G34A — 4.9-fold lower, 5.89 nM
- C6G C57G — 4.4-fold lower, 6.54 nM
- C6G C57U — 4.7-fold lower, 6.1 nM
- C6U G42A — 1.8-fold higher, 52.7 nM
- C6U G14U — 4.1-fold lower, 7.02 nM
- C6U G14A — 4.1-fold lower, 7.01 nM
- C6U U22G — 5.2-fold lower, 5.57 nM
- A5G G48A — 2.3-fold lower, 12.6 nM
- C6G U23A — 5.6-fold lower, 5.12 nM
- C6G U23G — 6-fold lower, 4.81 nM
- C6G U23C — 6.5-fold lower, 4.4 nM
- C6G G58U — 4.1-fold lower, 6.94 nM
- C6A C12G — 4.4-fold lower, 6.54 nM
- A5G G30A — 5.3-fold lower, 5.43 nM
- C6A G11U — 4.4-fold lower, 6.57 nM
- C6G A52G — 6.5-fold lower, 4.45 nM
- C6G A52U — 1.8-fold lower, 16.1 nM
- C6G G62U — 4-fold lower, 7.26 nM
- C6G G62A — within 1.5-fold, 21.9 nM
- A5U U22C — 5.6-fold lower, 5.1 nM
- A5U U22G — 4.7-fold lower, 6.13 nM
- C6U C9G — 4.4-fold lower, 6.57 nM
- C6U C9U — 5.4-fold lower, 5.38 nM
- A5U U47G — 4.1-fold lower, 7.11 nM
- A5U U47A — 2.7-fold lower, 10.5 nM
- A5U G34A — 5.2-fold lower, 5.54 nM
- G7A A8C — 4.9-fold lower, 5.87 nM
- G7A A8G — 4.5-fold lower, 6.39 nM
- G7A A8U — 3.4-fold lower, 8.46 nM
- C6G G64U — 4.5-fold lower, 6.35 nM
- C6G G64A — 3.8-fold lower, 7.6 nM
- C6G G64C — 4.5-fold lower, 6.39 nM
- A5U C25G — 4.7-fold lower, 6.13 nM
- C6G G34A — 3.6-fold lower, 8 nM
- C6G G34U — 5-fold lower, 5.79 nM
- C6G G44U — 3.3-fold lower, 8.75 nM
- C6G G44A — 2.1-fold higher, 61 nM
- A5U U61A — within 1.5-fold, 41.2 nM
- A5U U61C — 3-fold higher, 85.8 nM
- C6G A8C — 4.5-fold lower, 6.37 nM
- C6G A8U — 5.1-fold lower, 5.7 nM
- C6G A8G — 5.2-fold lower, 5.5 nM
- A5U C37A — 1.9-fold lower, 14.8 nM
- C6U C17G — 4.7-fold lower, 6.11 nM
- C6U C17U — 4.5-fold lower, 6.39 nM
- C6U G34A — 4.4-fold lower, 6.54 nM
- C6G G63U — 2.7-fold lower, 10.8 nM
- C6G G63A — within 1.5-fold, 19.7 nM
- C6U C13G — 5.1-fold lower, 5.6 nM
- C6U C13U — 5.7-fold lower, 5.09 nM
- C6G C25G — 5.1-fold lower, 5.65 nM
- C6G C25U — 5.1-fold lower, 5.65 nM
- C6G G42A — within 1.5-fold, 40.3 nM
- C6G G42U — 2.1-fold lower, 13.8 nM
- C6U G7U — 4.3-fold lower, 6.71 nM
- A5U G42A — 2.4-fold higher, 67.8 nM
- C6U A31G — 3.3-fold lower, 8.72 nM
- C6G A19G — 5.2-fold lower, 5.53 nM
- C6G A19U — 4.8-fold lower, 5.95 nM
- C6G U10A — 5.6-fold lower, 5.16 nM
- C6G U10G — 6-fold lower, 4.77 nM
- C6G U10C — 5.4-fold lower, 5.34 nM
- C6U C25G — 3.7-fold lower, 7.85 nM
- A5G G54A — 2.2-fold lower, 12.9 nM
- C6G U22G — 5.7-fold lower, 5.09 nM
- C6G U22C — 5.7-fold lower, 5.08 nM
- G7A U29G — 4.5-fold lower, 6.46 nM
- C6G C9U — 5.2-fold lower, 5.58 nM
- C6G C9G — 5.4-fold lower, 5.38 nM
- C6G A39C — within 1.5-fold, 24 nM
- C6G A39G — 3-fold lower, 9.71 nM
- A5U G14A — 4.7-fold lower, 6.18 nM
- A5U G14U — 4.5-fold lower, 6.34 nM
- A5U C38U — 2.7-fold lower, 10.6 nM
- C6A U10G — 5-fold lower, 5.78 nM
- A5U A8G — 4.6-fold lower, 6.23 nM
- A5U A8C — 3.5-fold lower, 8.3 nM
- A5U A8U — 4.2-fold lower, 6.78 nM
- A5U G54A — 2.1-fold lower, 13.9 nM
- C6G G7A — 4.4-fold lower, 6.58 nM
- C6G G7U — 5.2-fold lower, 5.56 nM
- C6G G7C — 3.9-fold lower, 7.44 nM
- A5U A31G — 4.1-fold lower, 7.03 nM
- C6G C37A — 1.5-fold lower, 18.7 nM
- C6G C37U — within 1.5-fold, 23.4 nM
- C6U A39G — 2.5-fold lower, 11.6 nM
- C6U G56U — 4.4-fold lower, 6.57 nM
- G7A A39G — 2.4-fold lower, 12.1 nM
- C6G G45A — 3.2-fold higher, 91 nM
- C6G G45U — 2.9-fold lower, 9.94 nM
- A5U A67G — 4.4-fold lower, 6.53 nM
- A5U A67U — 4-fold lower, 7.25 nM
- A5U G65U — 3.4-fold lower, 8.58 nM
- A5U G65A — 4.2-fold lower, 6.8 nM
- C6G A15G — 5.3-fold lower, 5.46 nM
- C6G A15U — 4.6-fold lower, 6.24 nM
- A5G G55U — 3.7-fold lower, 7.72 nM
- A5G G55A — 2.6-fold lower, 11.2 nM
- C6G G55U — 4.6-fold lower, 6.23 nM
- C6G G55A — 4.4-fold lower, 6.61 nM
- C6U U29A — 5.1-fold lower, 5.66 nM
- C6U U29G — 5-fold lower, 5.8 nM
- A5G G63U — 2.4-fold lower, 12.1 nM
- A5G G63A — 2-fold lower, 14.1 nM
- C6U G55A — 3.7-fold lower, 7.75 nM
